# Most compounds without a hit are left out; they make up all but 3.5% or so of the library.
# MrgX1 antagonist – blocks BAM8-22 activation of human MrgX1 receptor; Q96LB2; MRGX1-HEK293 calcium flux, Fluo-4, BAM8-22 antagonism; active compounds read low; B-score at 10 µM; actives 1.3% (n = 310,000);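 active means calcium-response B-score plate-corrected more than 3 library SD below zero, starting fluorescence within 5 deviations, no agonist response on first addition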;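 further: peak minus trough fluorescence over baseline after final BAM8-22 challenge near maximal dose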
# Target sequence (Q96LB2 whole entry, looked up): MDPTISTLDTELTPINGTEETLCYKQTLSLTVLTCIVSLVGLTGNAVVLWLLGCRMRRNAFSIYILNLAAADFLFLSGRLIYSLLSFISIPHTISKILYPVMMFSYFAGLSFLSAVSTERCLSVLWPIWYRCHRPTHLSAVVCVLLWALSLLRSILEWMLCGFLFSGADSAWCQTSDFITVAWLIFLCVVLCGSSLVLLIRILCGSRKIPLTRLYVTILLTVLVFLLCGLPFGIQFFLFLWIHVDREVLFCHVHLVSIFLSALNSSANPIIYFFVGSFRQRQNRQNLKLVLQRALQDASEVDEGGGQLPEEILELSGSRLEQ
# MrgX1 allo act – allosterically activates human MrgX1 receptor signaling; Q96LB2; AID 588675; B-score at 10 µM; actives 0.63% (n = 310,000); MrgX1-HEK293, Fluo-4 calcium flux, FDSS; active compounds read high;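 active means plate-corrected calcium response at least 3 library SD above typical, normal starting fluorescence, not activating the receptor alone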;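 further: compound read alongside a low EC10 to EC30 dose of BAM8-22 agonist; peak minus trough fluorescence over baseline measured at the second addition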
# MrgX1 ag – agonists of human MrgX1 receptor; Q96LB2; MrgX1-HEK293 cells, Fluo-4 calcium fluorescence, agonist mode; active compounds read high; B-score at 10 µM; actives 0.44% (n = 310,000);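 active means calcium response B-score plate-corrected fluorescence ratio at least 3 library SD, with starting fluorescence B-score inside 5 SD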
#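 Test system: HEK293 cells stably expressing human MrgX1 receptor; amount: 15,000 cells per well; doses: compound delivered in addition one of three; times: overnight plating before 1 h dye loading; detection: Fluo-4 NW calcium-flux fluorescence, kinetic read; read-out basis: B-scored fluorescence response ratio; controls: positive and negative controls per plate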
# RGS4 inh – human RGS4 inhibition; HEK293 M3R/RGS4 inducible, Fluo-4 calcium flux; active compounds read high; triggered by carbachol at its EC20; B-score at 10 µM; actives 0.45% (n = 310,000); AID 463165;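 active means B-score, a plate-corrected calcium signal, over three deviations above library mean, with baseline fluorescence within five deviations of library mean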;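 further: RGS4 expression induced by doxycycline in cells with stable M3 receptor; B-score is computed from the integrated fluorescence ratio over baseline after carbachol; higher B-score means a larger calcium signal and so more RGS4 inhibition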
# Target sequence (P49798 whole entry, looked up): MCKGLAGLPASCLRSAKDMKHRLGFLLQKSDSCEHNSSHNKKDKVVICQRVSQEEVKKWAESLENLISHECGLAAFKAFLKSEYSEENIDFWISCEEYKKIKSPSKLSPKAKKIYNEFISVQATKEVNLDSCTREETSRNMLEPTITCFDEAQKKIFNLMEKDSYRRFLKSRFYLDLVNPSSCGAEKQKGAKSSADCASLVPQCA
# RGS4 pot – potentiators or activators of RGS4. HEK293 M3R/inducible RGS4, carbachol calcium flux Fluo4; active compounds read low. B-score at 10 µM. actives 0.92% (n = 310,000);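 active means B-score of the integrated calcium signal more than 4 SD below the library mean, with starting fluorescence not abnormally high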;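 further: negative B-score means reduced calcium response which marks RGS4 activation or potentiation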
#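 Assay system: Inducible-RGS4 HEK293 cells carrying M3 receptor | Schedule: Compound preincubation 20 min at room temperature before agonist | Signal: Kinetic calcium fluorescence imaging with Fluo4-AM dye, 2 µM | Read-out basis: B score from integrated fluorescence ratio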
# MrgX1 allo conf – human MrgX1 positive allosteric modulation, re-confirmation. shares compounds with MrgX1 allo act. MrgX1-HEK293, Fluo-4 calcium fluorescence, FDSS. activation (ratio percentage), % at 10 µM. actives 13% (n = 1,200);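 active means ratio at least 3 SD above the weak peptide control, stable starting fluorescence, no direct agonism earlier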;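 further: compound followed by low BAM8-22 agonist challenge near EC20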
# MrgX1 antag conf – reconfirmed antagonist of human MrgX1 receptor signaling | AID 602420 | actives 19% (n = 2,300) | MrgX1-HEK293, BAM8-22 calcium flux, Fluo-4; active compounds read low | shares compounds with MrgX1 antagonist | remaining BAM8-22 calcium response % of control (active compounds read low), % at 10 µM;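 active means remaining agonist calcium response no higher than 100% minus 3 SD of agonist-only control wells, with starting fluorescence near control levels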;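 further: agonist BAM8-22 given at a near maximal EC90 to ECmax level; peak minus minimum fluorescence divided by baseline after agonist addition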
# HEK293 Ca flux – MrgX1 antagonist counter-screen hit in parental HEK293 cells; fluorescence ratio F(max-min)/F0 at 10 µM; Fluo-4 calcium fluorescence, FDSS; AID 624111; actives 2% (n = 4,000); shares compounds with MrgX1 antagonist;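 active means duplicate-averaged calcium fluorescence ratio at least three times the standard deviation of buffer wells, a nonspecific response in parental cells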
# HEK293 Ca counter – counter-screen for MrgX1 allosteric activators: effect in parental HEK293 cells; shares compounds with MrgX1 antagonist; parental HEK293 calcium flux, Fluo-4 fluorescence ratio; active compounds read high; fluorescence ratio F(max-min)/F0 at 10 µM; actives 0.4% (n = 4,000);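 active means calcium fluorescence ratio, averaged over duplicates, at least 3 SD of the buffer-well ratio, meaning a nonspecific response in receptor-free cells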;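 further: untransfected parental HEK293 lacking MrgX1 used as counterscreen for MrgX1 allosteric activators; fluorescence change taken during the second addition on a kinetic imager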
# HEK293 Ca cntr2 – counter-screen for MrgX1 activators: effect in parental HEK293 cells | fluorescence ratio F(max-min)/F0 at 10 µM | actives 8.7% (n = 4,000) | shares compounds with MrgX1 antagonist | AID 624115 | Fluo-4 calcium fluorescence (FDSS); active compounds read high;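 active means calcium fluorescence ratio at least three times the spread of buffer wells, meaning a non-specific response in parental cells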
# Numbers without * were called inactive; i = inactive; nt = not tested or not shown.
SMILES,MrgX1 antagonist,MrgX1 allo act,MrgX1 ag,RGS4 inh,RGS4 pot,MrgX1 allo conf,HEK293 Ca flux,HEK293 Ca counter,HEK293 Ca cntr2,others
O=C(c1cc(-c2ccncc2)nc2ccc(Br)cc12)N1CCN(c2ccccn2)CC1,i,i,i,i,i,nt,nt,nt,nt,
CCOc1ccc(NC(=O)CN(C)C(=O)c2cc([N+](=O)[O-])ccc2N2CCOCC2)cc1OCC,i,i,i,i,i,nt,nt,nt,nt,
CN(C)CCN(Cc1ccccc1)S(=O)(=O)c1ccc(-c2ccc(=O)[nH]n2)s1,i,6.6*,i,i,i,i,i,i,i,
O=C(c1cc(-c2cccc(Cl)c2)on1)N1CCCCCC1,i,12.5*,i,i,i,i,i,i,i,
Cc1ccc(NC(=O)N2CCCC2C(=O)NCC2CCCCC2)cc1 (stereo not drawn),i,10.1*,i,i,i,i,i,i,i,
COc1cccc(C(=O)Nc2nnc(-c3ccccc3)s2)c1OC,i,10.1*,i,i,i,i,i,i,i,
CCc1cc2c(N3CCCCC3)ncnc2s1,i,10.7*,i,i,i,i,i,i,i,
O=S(=O)(c1ccc(-c2ccccn2)s1)N1CCC2(CC1)OCCO2,i,i,i,i,i,nt,nt,nt,nt,
NS(=O)(=O)c1ccc(NC(=O)CSc2ncccn2)cc1,i,15.9*,i,i,i,i,i,i,i,
COc1cccc(CNC(=O)CCN2C(=O)[C@@H]3Cc4ccccc4CN3C2=O)c1,i,i,i,i,i,nt,nt,nt,nt,
COC(=O)c1[nH]c2ccc(C)cc2c1NC(=O)CN1CCN(c2ccccc2)CC1,i,i,i,i,i,nt,nt,nt,nt,
COc1ccc(-c2[nH]ncc2-c2ccc(Cl)cc2)c(O)c1,i,6.71*,i,i,i,26.6%*,i,i,i,
COc1ccc(-c2nn(-c3ccccc3)cc2C=O)cc1[N+](=O)[O-],i,i,i,i,i,nt,nt,nt,nt,
CCOC(=O)c1ccccc1NC(=O)CSc1nc(N)cc(=O)[nH]1,i,i,i,i,i,nt,nt,nt,nt,
COc1cc(-c2noc(C)c2-c2ccc(N(C)C)nc2)cc(OC)c1OC,-5*,7.72*,i,i,i,i,i,i,i,MrgX1 antag conf=i
CC(/C=N/NC(=O)Cn1cnc2ccccc21)=C\c1ccccc1,i,i,i,i,i,nt,nt,nt,nt,
COc1ccc(CNC(=O)C2CCN(C(=O)c3cccc(Cl)c3)CC2)cc1,i,i,i,i,i,nt,nt,nt,nt,
COc1cccc(CNc2ccc([N+](=O)[O-])cc2Cl)c1O,i,24.6*,i,i,i,13.0%*,i,i,i,
C=CCN(CC=C)C(=S)NC(=O)c1ccc(C)c(Br)c1,i,8.32*,i,i,i,i,i,i,i,
O=C(COC(=O)c1ccc(NS(=O)(=O)c2ccc(Br)s2)cc1)NC1CCCC1,i,18.8*,i,i,i,i,i,i,i,
CCc1cc(C(=O)Nc2cc(S(=O)(=O)N(C)C)ccc2C)sc1C,i,8.37*,i,i,i,i,i,i,i,
O=C(NCc1cccnc1)C(=O)NCC1OCCN1S(=O)(=O)c1cc(F)ccc1F (stereo not drawn),i,16.5*,i,i,i,i,i,i,i,
Cc1ccc(N(CC2CO2)S(=O)(=O)c2ccc(C)cc2)cc1 (stereo not drawn),i,i,i,i,i,nt,nt,nt,nt,
CC(Oc1ccccc1)C(=O)N=C1SC2CS(=O)(=O)CC2N1c1cccc(F)c1 (stereo not drawn),i,i,i,i,i,nt,nt,nt,nt,
Cc1cc(C)c(NC(=O)C(C)c2cccc(C(=O)c3ccccc3)c2)c(C)c1 (stereo not drawn),i,i,i,i,i,nt,nt,nt,nt,
SMILES,MrgX1 antagonist,MrgX1 allo act,MrgX1 ag,RGS4 inh,RGS4 pot,MrgX1 allo conf,HEK293 Ca flux,HEK293 Ca counter,HEK293 Ca cntr2,others
O=C(COC(=O)C1CCC1)NCc1ccccc1,i,i,i,i,i,nt,nt,nt,nt,
CSc1nccc(Nc2ccccc2)c1C#N,i,15.5*,i,i,i,8.6%*,i,i,i,
COc1ccc(C(=O)CC(=O)c2ccccc2)cc1,i,i,i,i,i,nt,nt,nt,nt,
Cc1c(CC(=O)O)c(=O)oc2c(C)c(OCc3c(F)cccc3Cl)ccc12,i,13*,i,i,i,i,i,i,i,
CN(C)CCCNC(=S)N(CCO)Cc1cc2cc3c(cc2[nH]c1=O)OCO3,i,i,i,i,i,nt,nt,nt,nt,
CCN(CC)S(=O)(=O)c1c(OC)cc(C)c(Cl)c1C,i,10.1*,i,i,i,i,i,i,i,
COC(=O)c1ccccc1NC(=O)CN(CCc1ccccc1)S(C)(=O)=O,i,9.52*,i,i,i,i,i,i,i,
COCCNC(=O)C(=O)NCCN1CCNCC1,i,i,i,i,i,nt,nt,nt,nt,
Cc1ccc(-c2nc(C)sc2CC(=O)Nc2cccc(C)c2C)cc1,i,i,i,i,i,nt,nt,nt,nt,
Cc1c(C(=O)O)oc2c1/C(=N\O)CC(C)(C)C2,i,i,i,i,i,nt,nt,nt,nt,
Fc1ccc(C2C3=C(Nc4ncnn42)c2ccccc2OC3c2ccncc2)cc1 (stereo not drawn),i,i,i,i,i,nt,nt,nt,nt,
Nc1ccc(Cl)cc1C(=O)OCC(=O)NC1CCS(=O)(=O)C1 (stereo not drawn),i,15.9*,i,i,i,i,i,i,i,
CC(C)(C)c1csc(SCC(=O)Nc2ccc(Cl)cn2)n1,i,19.5*,i,i,i,5.1%*,i,i,i,
